# Source: PubChem BioAssay (several laboratories)
# UBC13 inh: blocks human UBC13 polyubiquitin chain formation. 0.47% of 330,000 active. inhibition, % at 20 µM. TR-FRET. P61088; in the data active = inhibition above about 45%, passing the limit was not always enough
# Target sequence (P61088 whole entry, looked up): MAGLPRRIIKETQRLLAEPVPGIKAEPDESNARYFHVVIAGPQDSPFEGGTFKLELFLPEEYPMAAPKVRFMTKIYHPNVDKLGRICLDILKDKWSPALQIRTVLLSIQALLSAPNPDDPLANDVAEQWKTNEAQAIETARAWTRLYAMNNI
# MEKK2wt PB1 HTS: raises or lowers MEK5 binding to wildtype human MEKK2 PB1 domain | Q9Y2U5 | bead flow cytometry, Alexa488-MEK5 binding to MEKK2 WT; actives lie on both sides | binding response (% of control), % at 10 µM | 1.1% of 290,000 active; in the data active = binding response below about 67% or above about 130%
# Pemphigus Ab inh: human desmoglein-3 autoantibody binding inhibition | P32926 | DSG3-coupled beads, scFv-anti-DSG3-GFP binding, flow cytometry; hits give low values | binding (percent of control), % at 10 µM | 0.48% of 310,000 active;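 active = binding more than 3 SD below its plate's average and above zero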;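 also: hits lower antibody fragment binding to DSG3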
# MEKK2mut PB1 HTS: signal of MEK5 binding to mutant human MEKK2 PB1 domain; percent response, % at 10 µM; bead flow cytometry, Alexa488-MEK5 binding to MEKK2 mutant; 0.35% of 290,000 active; in the data active = percent response above about 24%, passing the limit was not always enough
# MEKK3 PB1 HTS: modulators (inhibitors or enhancers) of MEK5 binding to human MEKK3 PB1 domain; AID 1529; bead-based flow cytometry, Alexa488-MEK5 binding to MEKK3; actives lie on both sides; 0 = blocked by unlabeled MEK5, 100 = vehicle; 1.4% of 290,000 active; Q99759; binding response (% of control), % at 10 µM;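 active = binding response more than 3 SD above or below the average of its plate-row segment, actives on both sides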;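 also: Alexa488 bead fluorescence after subtracting the streptavidin-only scavenger bead signal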
# Apaf1 inhib: inhibitors of human Apaf-1 apoptosome; O14727; reconstituted apoptosome caspase-3 activity, DEVD-Rh110 fluorescence; inhibition, % at 20 µM; 0.71% of 330,000 active; active = inhibition of at least 40% at 20 µM;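 also: plate controls were DMSO wells for no effect and DEVD-CHO caspase inhibitor wells for full effect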
#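 System – cell-free apoptosome with Apaf-1, procaspase-3 and caspase-9 · Buffer or medium – pH 7.5 Hepes buffer with CHAPS, BSA, DTT · Also added – cytochrome c with DEVD-Rh110 · Times – 30 min compound preincubation, 50 min activation, room temperature · Technique – Rh110 fluorescence intensity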
# MEKK2wt confirm: raises or lowers MEK5 binding to wildtype human MEKK2, retest | shares compounds with MEKK3 PB1 HTS | bead flow cytometry, Alexa488-MEK5 binding to MEKK2 WT; actives lie on both sides | 2.4% of 5,900 active | binding response (% of control), % at 10 µM; in the data active = binding response below about 16% or above about 210%; inactive = in between
# MEKK2mut confirm: signal of MEK5 binding to mutant human MEKK2, retest | shares compounds with MEKK3 PB1 HTS | bead flow cytometry, Alexa488-MEK5 binding to MEKK2 mutant | percent response, % at 10 µM | 2% of 5,900 active; in the data active = percent response mostly above about 71%, no sharp cut-off; inactive = mostly below about 38%;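 also: higher means compound restores mutant binding toward wildtype level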
# MEKK3 confirm: confirmation of inhibitors of MEK5 binding to human MEKK3; AID 1894; 1.8% of 5,900 active; binding response (% of control), % at 10 µM; shares compounds with MEKK3 PB1 HTS; bead flow cytometry, Alexa488-MEK5 binding to MEKK3; hits give low values;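 active = binding response below 72% of control, or above a set upper limit, though filed actives all read lower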;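 also: 100% = DMSO only wells and 0% = binding blocked by excess unlabeled MEK5; lower values mean stronger disruption of MEK5 binding to MEKK3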
# * hit, by the source's call; . = no result given; [ ] = another dose, or the depositor's remark. This is a sample that favours compounds with a hit; in the whole collection about 3.2% have one here.
SMILES,UBC13 inh,MEKK2wt PB1 HTS,Pemphigus Ab inh,MEKK2mut PB1 HTS,MEKK3 PB1 HTS,Apaf1 inhib,MEKK2wt confirm,MEKK2mut confirm,MEKK3 confirm
COc1ccc2nc3cc(Cl)ccc3c(Nc3cc(C(C)C)c(O)cc3C)c2c1,-6,146*,107,44*,87,34,189,75*,106
CN(CC(=O)NCCc1ccc(F)cc1)Cc1cccc(Cl)c1,-6,6.0*[inhibitor],105,-28,5.0*[inhibitor],15,108,9,108
O=C(c1ccc(Br)o1)N1CCN(c2ccc3nnc(-c4ccccc4)n3n2)CC1,27,103,101,-6,98,38,.,.,.
COc1cccc(Nc2nc(-c3sc(NC(=O)c4ccccc4)nc3C)cs2)c1,12,143*,94,15,107,8,119,12,102
COc1ccc(C(=O)Nc2ccccc2C(=O)NCCCn2ccnc2)cc1,.,121,98,11,122*,.,111,8,108
O=C1NC(c2ccc(Cl)cc2)=COc2ccccc21,10,126,110,6,143*,-14,101,2,101
CCOc1ccccc1-n1c(SCC(=O)N2CCCc3ccccc32)nnc1-c1cccnc1,10,104,.,-1,132*,10,112,4,105
CC(=O)c1ccc(NC(=O)CSc2nnc(Cn3cnc4ccccc43)o2)cc1,8,104,102,-1,104,-3,.,.,.
O=C(c1cc(-c2ccccn2)nc2ccc(Cl)cc12)N1CCN(CCc2ccccc2)CC1,-11,-4.0*[inhibitor],.,-23,-1.0*[inhibitor],15,97,-2,97
Cn1c(SCC#N)nc2ccccc2c1=O,5,116,96,29,128*,-3,96,-12,99
O=C(CSc1nc(C2CCCCC2)nc2ccccc12)NCc1ccco1,-2,-1.0*[inhibitor],102,-28,2.0*[inhibitor],11,109,7,110
CC(C)COP(=O)(OCC(C)C)C(O)c1ccc2c(c1)OCO2 (stereo unspecified),4,121,117,26,130*,-2,98,-5,100
COc1ccc(OC)c(NC(=O)CCN2CC(C)CC(C)C2)c1 (stereo unspecified),-3,105,109,1,101,-2,.,.,.
C(=C\c1ccccc1)/CN1CCN(C(c2ccccc2)c2ccccc2)CC1,24,165*,97,14,109,21,162,24,103
Cc1ccc(S(=O)(=O)NC(=O)Nc2cc(C)no2)cc1,6,116,98,9,107,-6,.,.,.
Cc1ccc(N(Cc2cc(=O)[nH]c3ccccc23)C(=O)CCl)c(C)c1,5,101,99,3,103,8,.,.,.
CS(=O)(=O)N(CC(=O)NCCSCc1ccccc1Cl)c1ccc(F)cc1,5,114,109,11,111,8,.,.,.
Cc1ccccc1OCC(=O)OCC(=O)NC1CCCC1,.,.,104,.,.,.,.,.,.
O=C(CCSCc1cccc(Cl)c1)NCCc1ccccc1,7,106,107,0,134*,19,105,7,105
COCOCCn1cc(CN2CCS(=O)(=O)N(Cc3ccc(-c4ccc(F)nc4)cc3)C(C)C2=O)nn1 (stereo unspecified),.,.,102,.,.,.,.,.,.
Cc1ccc(C)c(OCC(=O)N2CCN(c3ncccn3)CC2)c1,6,.,96,.,.,2,.,.,.
CCCCOC(=O)c1ccc(NC(=O)c2ccccc2OC)cc1,4,118,97,2,136*,12,103,2,106
CS(=O)(=O)c1ccc(CNC(=O)[C@]2(C(F)(F)F)C[C@H](CCc3ccccc3)CCCO2)cc1,12,86,103,-6,81*[inhibitor],6,93,-8,95
Cc1cc(Nc2ccc(O)cc2)ccc1N,-65,.,.,.,.,22,.,.,.
COc1c(/C=N/NC(=O)c2ccccc2O)c(CCN(C)C(C)=O)cc2c1OCO2,7,100,100,-1,134*,-12,105,7,98
SMILES,UBC13 inh,MEKK2wt PB1 HTS,Pemphigus Ab inh,MEKK2mut PB1 HTS,MEKK3 PB1 HTS,Apaf1 inhib,MEKK2wt confirm,MEKK2mut confirm,MEKK3 confirm
COc1ccccc1-n1c(CNc2c(C)cccc2C)nnc1SCC(=O)N1CCOCC1,.,120,101,5,122*,.,102,-1,104
O=C(Nc1cccc(OCC(=O)N2CCOCC2)c1)c1ccc(C(F)(F)F)cc1,4,103,98,6,100,-10,.,.,.
Cc1nc2c(nc1C)C(=O)c1ccccc1C2=O,.,.,89,.,.,.,.,.,.
O=C(C[n+]1ccccc1)N/N=C/c1cccc(Cl)c1Cl,-6,66*[inhibitor],108,-2,88,-6,109,4,104
CC(=O)c1cc2c(cc1N/C(=N/S(=O)(=O)c1ccccc1)c1ccc(Cl)cc1)OCO2,5,102,98,0,129*,14,96,-4,100
COc1cccc(C2=NO[C@@H]3C(=O)N(c4ccc5c(c4)OCCO5)C(=O)[C@H]23)c1OC,-3,98,95,0,99,-11,.,.,.
Cc1c(C(=O)Nc2ccc(Cl)cc2)c2ccccn2c1C(=O)c1ccc([N+](=O)[O-])cc1,-41,101,.,0,107,3,.,.,.
O=C(O)COc1ccccc1/C=N/NC(=O)CSc1nc2ccccc2n1Cc1ccc(Cl)cc1,-9,57,99,-28,50*[inhibitor],12,103,6,106
CC(C)CNC(=O)CN1C(=O)NC(Cc2c[nH]c3ccccc23)C1=O (stereo unspecified),2,76,100,-27,67*[inhibitor],4,110,9,105
N#Cc1ccc(C23CC4(C2)[C@H](CN(CC2CCCCC2)[C@@H]4c2ccccc2)C3c2ccccc2)cc1 (stereo partly specified),-24,113,102,6,109,22,.,.,.
O=C1Nc2cc(Cl)c(Cl)cc2N(O)N1c1ccc(Cl)cc1,3,94,98,0,96,-21,.,.,.
O=C(N/N=C/c1cccc(F)c1)c1ccc(Cl)cc1,4,101,101,-2,104,13,.,.,.
Cc1ccc(C)c(NC(=O)c2ccc(S(=O)(=O)C(F)F)cc2)c1,12,109,97,1,132*,0,99,-3,101
